From ChEMBL document CHEMBL1817551, “Design of small molecule inhibitors of acetyl-CoA carboxylase 1 and 2 showing reduction of hepatic malonyl-CoA levels in vivo in obese Zucker rats” (Bioorg Med Chem, 2011)
≈ marks a conversion by molar mass, not a printed value.

Columns and labels:
[1] = Lipophilicity, log D of the compound; type: physicochemical; settings: octanol/water
[2] = molecular target: Acetyl-CoA carboxylase 2 (Homo sapiens, UniProt O00763); assay: Inhibition of human recombinant his-tagged ACC2 expressed in baculovirus/Sf9 cell assessed as inorganic phosphate formation […] measured after 1.5 hrs by Malachite green reagent method
[3] = molecular target: Acetyl-CoA carboxylase 1 (Homo sapiens, UniProt Q13085); assay: Inhibition of human recombinant his-tagged ACC1 expressed in baculovirus/Sf9 cell assessed as inorganic phosphate formation […] measured after 1.5 hrs by Malachite green reagent method
[4] = Solubility of the compound after 16 hrs by LC-UV/MS analysis; type: physicochemical
[5] = Intrinsic clearance in human liver microsome at 1 uM after 30 mins by LC-UV/MS analysis; type: ADME; settings: liver microsomes
[6] = Clearance in Sprague-Dawley rat at 3 to 5 umol/kg, iv; type: ADME, organism-based; settings: in vivo
[7] = molecular target: Cytochrome P450 2C9 (Homo sapiens, UniProt P11712); assay: Inhibition of CYP2C9; type: ADME
[8] = molecular target: Cytochrome P450 3A4 (Homo sapiens, UniProt P08684); assay: Inhibition of CYP3A4; type: ADME
[9] = molecular target: T1, Cytochrome P450 1A2 (Homo sapiens, UniProt P05177); assay: Inhibition of CYP1A2; type: ADME
T1 sequence (P05177 whole entry): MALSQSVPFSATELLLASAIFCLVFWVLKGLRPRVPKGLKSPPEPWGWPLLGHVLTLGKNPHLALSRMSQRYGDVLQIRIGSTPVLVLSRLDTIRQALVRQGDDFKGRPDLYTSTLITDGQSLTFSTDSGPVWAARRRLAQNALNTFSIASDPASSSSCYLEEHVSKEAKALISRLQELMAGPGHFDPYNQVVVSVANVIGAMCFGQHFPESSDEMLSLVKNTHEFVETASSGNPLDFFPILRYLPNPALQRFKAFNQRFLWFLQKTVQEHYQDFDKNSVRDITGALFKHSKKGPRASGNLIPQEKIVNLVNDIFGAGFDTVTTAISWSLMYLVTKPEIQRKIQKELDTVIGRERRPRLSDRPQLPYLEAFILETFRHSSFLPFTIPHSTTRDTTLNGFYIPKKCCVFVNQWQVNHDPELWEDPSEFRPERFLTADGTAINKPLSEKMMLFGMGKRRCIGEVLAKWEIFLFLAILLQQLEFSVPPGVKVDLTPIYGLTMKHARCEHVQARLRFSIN

[10] = Fraction unbound in human plasma at 10 uM after 18 hrs by equilibrium dialysis method; type: ADME, cell-free
[11] = Fraction unbound in rat plasma at 10 uM after 18 hrs by equilibrium dialysis method; type: ADME, cell-free
[12] = tested on: Rattus norvegicus; assay: Ratio of […] to fraction unbound in Sprague-Dawley rat at 3 to 5 umol/kg, iv; type: ADME, organism-based; settings: in vivo
[13] = Clearance in C57BL/6 mouse at 33 umol/kg, iv and po; type: ADME, organism-based; settings: in vivo
[14] = Volume of distribution in C57BL/6 mouse at 33 umol/kg, iv and po; type: ADME, organism-based; settings: in vivo
[15] = Half life in C57BL/6 mouse at 33 umol/kg, po; type: ADME, organism-based; settings: in vivo
[16] = Oral bioavailability in C57BL/6 mouse at 33 umol/kg; type: ADME, organism-based; settings: in vivo
[17] = tested on: Rattus norvegicus; assay: Antiobesity activity in obese Zucker rat assessed as reduction in hepatic malonyl-coA level, iv administered 2 hrs; type: functional; parameters: scale not given: the % may be the effect or the level left
Method in brief: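 Obese Zucker rats were anaesthetized with Inactin (180 mg/kg ip), tracheotomized and fitted with carotid and jugular catheters. After 1.5 h post-surgery stabilization at 37.5 °C, compound or vehicle was infused iv; lean vehicle controls were included. Hepatic malonyl-CoA was measured by ion-pair HPLC–negative ESI MS/MS against a ¹³C₃ internal standard and related to plasma free exposure (fu×Cp/rat ACC2 IC50).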

Chain of Acetyl-CoA carboxylase 2 (O00763 whole entry): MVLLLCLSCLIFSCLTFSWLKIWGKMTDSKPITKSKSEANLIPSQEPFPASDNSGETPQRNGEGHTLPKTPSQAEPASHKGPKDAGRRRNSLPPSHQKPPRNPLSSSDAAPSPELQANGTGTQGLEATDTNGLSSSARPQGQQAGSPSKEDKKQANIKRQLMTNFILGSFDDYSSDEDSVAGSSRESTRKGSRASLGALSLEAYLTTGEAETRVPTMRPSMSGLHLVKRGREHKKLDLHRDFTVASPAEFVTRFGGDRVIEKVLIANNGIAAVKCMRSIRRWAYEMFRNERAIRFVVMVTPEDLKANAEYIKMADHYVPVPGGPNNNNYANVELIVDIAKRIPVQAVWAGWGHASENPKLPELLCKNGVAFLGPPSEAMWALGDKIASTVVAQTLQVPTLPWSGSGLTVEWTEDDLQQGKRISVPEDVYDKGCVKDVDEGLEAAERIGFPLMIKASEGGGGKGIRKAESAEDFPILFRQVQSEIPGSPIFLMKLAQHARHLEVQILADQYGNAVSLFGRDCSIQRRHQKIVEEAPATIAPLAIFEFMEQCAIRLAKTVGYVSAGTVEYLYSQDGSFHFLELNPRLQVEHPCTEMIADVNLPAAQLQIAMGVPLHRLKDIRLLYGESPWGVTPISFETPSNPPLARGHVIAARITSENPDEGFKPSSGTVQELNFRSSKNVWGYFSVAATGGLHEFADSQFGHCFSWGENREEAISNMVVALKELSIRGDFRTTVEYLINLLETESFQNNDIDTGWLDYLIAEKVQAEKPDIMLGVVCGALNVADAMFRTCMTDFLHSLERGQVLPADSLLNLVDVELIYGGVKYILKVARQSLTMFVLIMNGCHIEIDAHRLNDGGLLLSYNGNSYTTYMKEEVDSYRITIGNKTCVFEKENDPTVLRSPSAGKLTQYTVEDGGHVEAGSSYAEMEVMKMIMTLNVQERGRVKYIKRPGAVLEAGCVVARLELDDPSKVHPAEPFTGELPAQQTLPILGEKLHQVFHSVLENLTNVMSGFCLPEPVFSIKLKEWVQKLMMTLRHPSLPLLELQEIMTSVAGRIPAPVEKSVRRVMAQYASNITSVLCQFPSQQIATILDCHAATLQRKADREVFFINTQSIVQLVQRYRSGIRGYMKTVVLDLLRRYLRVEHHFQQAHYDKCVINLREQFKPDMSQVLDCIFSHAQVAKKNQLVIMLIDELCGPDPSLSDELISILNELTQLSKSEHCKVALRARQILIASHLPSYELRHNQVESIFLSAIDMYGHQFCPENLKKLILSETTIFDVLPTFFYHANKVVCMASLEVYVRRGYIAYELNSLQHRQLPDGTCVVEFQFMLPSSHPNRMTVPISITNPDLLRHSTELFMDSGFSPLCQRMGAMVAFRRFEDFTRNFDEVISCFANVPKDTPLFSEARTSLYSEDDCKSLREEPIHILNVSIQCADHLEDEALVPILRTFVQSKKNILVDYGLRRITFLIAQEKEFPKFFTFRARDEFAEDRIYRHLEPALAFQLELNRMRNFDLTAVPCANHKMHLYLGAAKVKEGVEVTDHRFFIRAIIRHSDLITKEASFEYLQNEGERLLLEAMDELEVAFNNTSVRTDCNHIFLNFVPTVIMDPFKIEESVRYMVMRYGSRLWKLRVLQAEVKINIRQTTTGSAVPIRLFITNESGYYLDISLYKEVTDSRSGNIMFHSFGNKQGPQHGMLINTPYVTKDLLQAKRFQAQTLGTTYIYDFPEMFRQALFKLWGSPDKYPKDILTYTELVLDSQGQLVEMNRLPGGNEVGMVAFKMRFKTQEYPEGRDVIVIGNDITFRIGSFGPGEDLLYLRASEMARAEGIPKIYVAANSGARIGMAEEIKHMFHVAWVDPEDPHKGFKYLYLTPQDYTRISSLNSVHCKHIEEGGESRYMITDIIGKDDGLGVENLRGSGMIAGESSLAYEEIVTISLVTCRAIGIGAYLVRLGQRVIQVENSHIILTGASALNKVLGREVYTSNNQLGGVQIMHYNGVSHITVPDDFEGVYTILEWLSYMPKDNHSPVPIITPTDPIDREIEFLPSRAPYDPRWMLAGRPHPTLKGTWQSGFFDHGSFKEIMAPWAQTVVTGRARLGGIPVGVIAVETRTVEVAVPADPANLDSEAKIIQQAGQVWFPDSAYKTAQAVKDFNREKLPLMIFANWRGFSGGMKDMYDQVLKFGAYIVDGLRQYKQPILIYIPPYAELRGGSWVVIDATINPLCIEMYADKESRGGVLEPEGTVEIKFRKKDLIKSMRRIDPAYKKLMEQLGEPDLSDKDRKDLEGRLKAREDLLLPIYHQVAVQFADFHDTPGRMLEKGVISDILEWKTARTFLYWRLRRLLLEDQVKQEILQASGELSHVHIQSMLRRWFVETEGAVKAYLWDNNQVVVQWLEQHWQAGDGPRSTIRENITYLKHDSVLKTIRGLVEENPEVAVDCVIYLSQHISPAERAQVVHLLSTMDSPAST
Chain of Cytochrome P450 2C9 (P11712 whole entry): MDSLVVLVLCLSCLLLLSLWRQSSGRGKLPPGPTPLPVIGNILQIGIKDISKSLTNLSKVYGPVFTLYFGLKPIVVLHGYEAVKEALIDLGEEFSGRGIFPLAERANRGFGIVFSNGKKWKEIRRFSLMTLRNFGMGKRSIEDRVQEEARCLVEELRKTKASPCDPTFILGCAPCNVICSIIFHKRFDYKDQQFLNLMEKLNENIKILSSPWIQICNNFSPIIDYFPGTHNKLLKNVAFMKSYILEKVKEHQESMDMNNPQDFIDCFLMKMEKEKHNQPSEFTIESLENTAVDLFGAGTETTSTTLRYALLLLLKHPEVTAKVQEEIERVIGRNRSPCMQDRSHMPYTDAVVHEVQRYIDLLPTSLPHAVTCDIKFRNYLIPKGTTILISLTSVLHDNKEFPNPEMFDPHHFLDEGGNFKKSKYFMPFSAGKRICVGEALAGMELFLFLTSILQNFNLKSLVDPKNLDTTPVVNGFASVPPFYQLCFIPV
Chain of Cytochrome P450 3A4 (P08684 whole entry): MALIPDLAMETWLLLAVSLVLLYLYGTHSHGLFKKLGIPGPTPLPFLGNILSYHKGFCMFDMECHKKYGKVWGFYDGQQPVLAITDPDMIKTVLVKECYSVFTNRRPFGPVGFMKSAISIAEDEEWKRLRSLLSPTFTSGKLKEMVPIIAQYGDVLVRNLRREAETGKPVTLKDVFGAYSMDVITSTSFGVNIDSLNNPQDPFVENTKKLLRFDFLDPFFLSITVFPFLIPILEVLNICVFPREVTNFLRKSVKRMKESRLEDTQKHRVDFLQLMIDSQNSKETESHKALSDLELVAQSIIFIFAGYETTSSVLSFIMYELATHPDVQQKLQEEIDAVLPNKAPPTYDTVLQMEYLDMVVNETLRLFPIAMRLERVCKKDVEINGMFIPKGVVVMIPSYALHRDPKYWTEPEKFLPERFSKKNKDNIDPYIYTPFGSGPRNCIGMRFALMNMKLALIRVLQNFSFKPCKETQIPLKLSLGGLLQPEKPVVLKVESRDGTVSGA

SMILES	logD [1]	IC50 [2]	IC50 [3]	other results
Cc1cc(C(=O)NC[C@H]2CC[C@H](CNC(=O)OC(C)(C)C)CC2)cc(-c2ccccc2)n1	5.3	–	–	–
CC(C)(C)OC(=O)NC[C@H]1CC[C@H](CNC(=O)c2cc(-c3cccc(CN)c3)nc3ccccc23)CC1	3.4	0.052 µM	0.24 µM	solubility at 16 h [4]: 8 µM (≈ 4.02 µg/mL); microsomal CLint at 1 µM [5]: 14 µL/min/mg; clearance [6]: 104 mL/min/kg; IC50 [7]: 0.8 µM; IC50 [8]: 2.4 µM; IC50 [9]: 4 µM
CC(C)(C)OC(=O)NC[C@H]1CC[C@H](CNC(=O)c2ccnc(-c3ccccc3)c2)CC1	4.7	–	–	–
CC(C)(C)OC(=O)NC[C@H]1CC[C@H](CNC(=O)c2cc(-c3ccncc3)nc3ccccc23)CC1	4.4	–	1.1 µM	solubility at 16 h [4]: < 1 µM; microsomal CLint at 1 µM [5]: 146 µL/min/mg
CC(C)(C)OC(=O)NC[C@H]1CC[C@H](CNS(=O)(=O)c2ccc3ccccc3c2)CC1	–	2.5 µM	–	–
O=C(c1cc(-c2ccccc2)nc2ccccc12)N1CCN(Cc2ccc3c(c2)OCO3)CC1	–	3.6 µM	–	–
CC(C)(C)OC(=O)NC[C@H]1CC[C@H](CNC(=O)c2cc(-c3ccc(C(=O)O)cc3)nc3ccccc23)CC1	2.5	0.75 µM	2.9 µM	–
CC(C)(C)OC(=O)NC[C@H]1CC[C@H](CNS(=O)(=O)c2cc(-c3ccccc3)nc3ccccc23)CC1	–	0.69 µM	–	–
O=C(c1c2ccccc2cc2ccccc12)N1CCC(N2CCC[C@@H](C(=O)N3CCOCC3)C2)CC1	–	–	–	Activity [17]: 50%

Further lines, with some results ahead:

logD [1]	IC50 [2]	IC50 [3]	SMILES	other results
3	–	–	CN(C)CCOC1CN(c2cc(C(=O)NC[C@H]3CC[C@H](CNC(=O)OC(C)(C)C)CC3)c3ccccc3n2)C1	–
3.6	1.7 µM	9.9 µM	CN(C)CCC1CCN(c2cc(C(=O)NC[C@H]3CC[C@H](COC(=O)NC(C)(C)C)CC3)c3ccccc3n2)CC1	–
3.5	0.57 µM	2.3 µM	CC(C)(C)OC(=O)NC[C@H]1CC[C@H](CNC(=O)c2cc(-c3cn[nH]c3)nc3ccccc23)CC1	–
5.9	0.21 µM	–	CC(C)(C)OC(=O)NC[C@H]1CC[C@H](CNC(=O)c2cc(-c3ccccc3)nc3ccccc23)CC1	solubility at 16 h [4]: < 1 µM; fraction unbound at 18 h, 10 µM [10]: 0.001; microsomal CLint at 1 µM [5]: 124 µL/min/mg; clearance [6]: 60 mL/min/kg; fraction unbound at 18 h, 10 µM [11]: 0.005; Ratio [12]: 12000
4	0.13 µM	1 µM	CN(C)CCC1CCN(c2cc(C(=O)NC[C@H]3CC[C@H](CNC(=O)OCC(C)(C)C)CC3)c3ccccc3n2)CC1	clearance [13]: 52 mL/min/kg; Vd [14]: 9.6 L/kg; half-life [15]: 2.9 h; bioavailability [16]: 115%
2.9	–	13 µM	CC(C)(C)OC(=O)NC[C@H]1CC[C@H](CNC(=O)c2cc(N3CCNCC3)nc3ccccc23)CC1	–
